{"source": "paper PMC5900965", "about": "(Clinical Pharmacology in Drug Development, 2017)", "key": {"CYP3A [1]": {"target": "T1, CYP3A (Homo sapiens, UniProt P08684)", "T1 sequence (P08684 2-503)": "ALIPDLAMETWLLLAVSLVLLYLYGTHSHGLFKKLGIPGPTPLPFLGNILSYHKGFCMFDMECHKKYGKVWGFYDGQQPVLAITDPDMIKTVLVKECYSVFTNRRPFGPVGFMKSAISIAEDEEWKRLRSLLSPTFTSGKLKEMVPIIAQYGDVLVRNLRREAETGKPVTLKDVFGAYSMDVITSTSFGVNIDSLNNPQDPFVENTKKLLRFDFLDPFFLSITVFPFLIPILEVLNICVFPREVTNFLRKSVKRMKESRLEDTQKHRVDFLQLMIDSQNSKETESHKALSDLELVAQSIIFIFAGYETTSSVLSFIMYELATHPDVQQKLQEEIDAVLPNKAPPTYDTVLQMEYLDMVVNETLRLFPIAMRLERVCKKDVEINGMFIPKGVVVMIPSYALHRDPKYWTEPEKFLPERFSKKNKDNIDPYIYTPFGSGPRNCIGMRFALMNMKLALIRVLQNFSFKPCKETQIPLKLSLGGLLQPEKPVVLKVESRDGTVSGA", "experiment": "Reversible inhibition of CYP3A in pooled human liver microsomes", "type": "in vitro ADME"}, "CYP1A2 [2]": {"target": "T2, CYP1A2 (Homo sapiens, UniProt P05177)", "T2 sequence (P05177 1-516)": "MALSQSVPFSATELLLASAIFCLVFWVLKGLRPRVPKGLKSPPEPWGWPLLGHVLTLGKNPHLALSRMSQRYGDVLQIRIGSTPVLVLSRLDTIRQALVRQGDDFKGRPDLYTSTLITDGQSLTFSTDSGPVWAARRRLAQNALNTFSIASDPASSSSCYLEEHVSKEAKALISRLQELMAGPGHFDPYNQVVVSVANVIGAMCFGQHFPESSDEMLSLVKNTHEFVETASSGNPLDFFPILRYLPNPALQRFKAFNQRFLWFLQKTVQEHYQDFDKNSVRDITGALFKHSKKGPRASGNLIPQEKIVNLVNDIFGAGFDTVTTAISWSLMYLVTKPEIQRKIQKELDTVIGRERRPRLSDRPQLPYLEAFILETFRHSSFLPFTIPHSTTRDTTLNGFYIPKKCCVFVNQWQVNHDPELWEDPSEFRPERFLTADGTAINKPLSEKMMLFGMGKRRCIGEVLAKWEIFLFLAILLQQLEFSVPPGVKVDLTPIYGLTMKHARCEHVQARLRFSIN", "experiment": "biochemical", "type": "in vitro ADME"}, "CYP2B6": {"target": "T3, CYP2B6 (Homo sapiens, UniProt P20813)", "T3 sequence (P20813 1-491)": "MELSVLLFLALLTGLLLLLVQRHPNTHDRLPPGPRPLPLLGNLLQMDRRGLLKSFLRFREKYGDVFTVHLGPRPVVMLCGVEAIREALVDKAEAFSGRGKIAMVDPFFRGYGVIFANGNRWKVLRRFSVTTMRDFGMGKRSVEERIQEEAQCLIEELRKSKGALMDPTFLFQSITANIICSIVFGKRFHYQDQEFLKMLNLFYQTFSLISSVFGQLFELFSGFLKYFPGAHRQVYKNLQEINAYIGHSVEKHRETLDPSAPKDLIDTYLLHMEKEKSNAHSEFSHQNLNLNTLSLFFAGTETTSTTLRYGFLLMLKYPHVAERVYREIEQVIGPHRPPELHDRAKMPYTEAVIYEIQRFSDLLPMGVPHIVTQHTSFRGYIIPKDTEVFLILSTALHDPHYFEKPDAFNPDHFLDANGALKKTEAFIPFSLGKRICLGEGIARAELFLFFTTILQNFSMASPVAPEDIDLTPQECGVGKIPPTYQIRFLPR", "experiment": "Reversible inhibition of CYP2B6 in pooled human liver microsomes", "type": "in vitro ADME"}, "CYP2C8": {"target": "T4, CYP2C8 (Homo sapiens, UniProt P10632)", "T4 sequence (P10632 1-490)": "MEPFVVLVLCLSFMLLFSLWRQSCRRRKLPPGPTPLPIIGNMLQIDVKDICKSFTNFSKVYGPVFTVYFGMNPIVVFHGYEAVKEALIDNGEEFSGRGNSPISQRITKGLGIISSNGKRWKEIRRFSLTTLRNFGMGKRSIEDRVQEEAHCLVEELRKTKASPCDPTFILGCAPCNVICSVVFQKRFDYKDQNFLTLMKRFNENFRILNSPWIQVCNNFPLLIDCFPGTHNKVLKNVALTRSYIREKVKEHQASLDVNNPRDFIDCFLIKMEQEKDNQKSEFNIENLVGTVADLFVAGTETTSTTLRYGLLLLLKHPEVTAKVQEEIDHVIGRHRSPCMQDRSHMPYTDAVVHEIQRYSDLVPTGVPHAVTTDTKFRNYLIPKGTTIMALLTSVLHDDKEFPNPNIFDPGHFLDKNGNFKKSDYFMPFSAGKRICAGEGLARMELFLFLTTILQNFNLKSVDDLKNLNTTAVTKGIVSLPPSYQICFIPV", "experiment": "Reversible inhibition of CYP2C8 in pooled human liver microsomes", "type": "in vitro ADME"}, "CYP2C9": {"target": "CYP2C9 (Homo sapiens, UniProt P11712)", "sequence (P11712 whole entry)": "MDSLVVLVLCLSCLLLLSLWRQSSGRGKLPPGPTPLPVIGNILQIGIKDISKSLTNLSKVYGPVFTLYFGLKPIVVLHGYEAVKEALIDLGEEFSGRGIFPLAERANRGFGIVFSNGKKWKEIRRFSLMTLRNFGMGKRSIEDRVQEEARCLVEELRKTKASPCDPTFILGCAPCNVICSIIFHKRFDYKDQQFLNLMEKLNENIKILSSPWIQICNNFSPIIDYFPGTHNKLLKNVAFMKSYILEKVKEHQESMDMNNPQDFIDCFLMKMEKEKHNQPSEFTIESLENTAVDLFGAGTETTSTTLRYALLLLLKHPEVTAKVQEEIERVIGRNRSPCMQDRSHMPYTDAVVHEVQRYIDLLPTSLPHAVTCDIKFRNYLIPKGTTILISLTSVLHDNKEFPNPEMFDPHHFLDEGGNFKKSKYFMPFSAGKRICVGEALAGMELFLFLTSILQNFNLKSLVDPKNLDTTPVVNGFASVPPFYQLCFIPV", "experiment": "Reversible inhibition of CYP2C9 in pooled human liver microsomes", "type": "in vitro ADME"}, "CYP2C19": {"target": "CYP2C19 (Homo sapiens, UniProt P33261)", "sequence (P33261 whole entry)": "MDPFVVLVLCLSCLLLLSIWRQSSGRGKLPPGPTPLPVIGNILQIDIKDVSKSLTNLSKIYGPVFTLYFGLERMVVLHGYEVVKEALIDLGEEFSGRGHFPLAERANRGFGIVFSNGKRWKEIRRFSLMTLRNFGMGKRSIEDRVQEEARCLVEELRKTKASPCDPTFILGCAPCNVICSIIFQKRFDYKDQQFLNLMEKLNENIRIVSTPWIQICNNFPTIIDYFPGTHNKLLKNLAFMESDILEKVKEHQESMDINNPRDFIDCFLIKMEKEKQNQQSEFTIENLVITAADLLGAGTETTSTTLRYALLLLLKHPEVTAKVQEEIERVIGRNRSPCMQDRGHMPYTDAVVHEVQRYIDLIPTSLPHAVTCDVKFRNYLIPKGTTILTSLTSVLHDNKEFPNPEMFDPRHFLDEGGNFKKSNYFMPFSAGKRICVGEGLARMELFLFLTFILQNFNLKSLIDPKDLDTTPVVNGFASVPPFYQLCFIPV", "experiment": "Reversible inhibition of CYP2C19 in pooled human liver microsomes", "type": "in vitro ADME"}, "CYP2D6 [3]": {"target": "T5, CYP2D6 (Homo sapiens, UniProt P10635)", "T5 sequence (P10635 whole entry)": "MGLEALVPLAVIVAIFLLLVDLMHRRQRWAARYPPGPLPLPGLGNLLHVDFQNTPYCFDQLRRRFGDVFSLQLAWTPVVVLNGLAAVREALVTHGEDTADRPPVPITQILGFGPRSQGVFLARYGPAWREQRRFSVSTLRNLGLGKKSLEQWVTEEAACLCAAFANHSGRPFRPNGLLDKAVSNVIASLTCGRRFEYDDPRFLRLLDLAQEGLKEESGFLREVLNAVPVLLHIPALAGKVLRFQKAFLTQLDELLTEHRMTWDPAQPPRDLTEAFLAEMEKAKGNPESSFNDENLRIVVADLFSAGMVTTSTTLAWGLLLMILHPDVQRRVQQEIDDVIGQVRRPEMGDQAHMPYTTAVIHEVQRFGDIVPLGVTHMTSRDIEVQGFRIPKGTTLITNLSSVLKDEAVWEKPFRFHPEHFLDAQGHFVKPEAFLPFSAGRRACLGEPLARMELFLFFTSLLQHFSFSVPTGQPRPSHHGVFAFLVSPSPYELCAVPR", "experiment": "Reversible inhibition of CYP2D6 in pooled human liver microsomes", "type": "in vitro ADME"}, "CYP3A4/5": {"system": "CYP3A4/5", "experiment": "Time-dependent inhibition of CYP3A in pooled human liver microsomes", "type": "in vitro ADME"}, "CYP2D6 [4]": {"target": "T5, CYP2D6", "experiment": "Time-dependent inhibition of CYP2D6 in pooled human liver microsomes", "type": "in vitro ADME"}, "CYP3A4 mRNA": {"system": "CYP3A4 mRNA", "experiment": "Induction of CYP3A mRNA in cryopreserved human hepatocytes", "type": "in vitro ADME", "settings": "for Estimated Emax (Fold Induction): highest fold induction observed"}, "CYP3A4": {"system": "CYP3A4", "experiment": "Induction of CYP3A4 enzyme activity in cryopreserved human hepatocytes", "type": "in vitro ADME", "settings": "72 hours, positive defined as ≥2‐fold", "outline": "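Cryopreserved human hepatocytes from several lots, in collagen-coated wells, were exposed for 72 h to test compound (0.5–100 or 0.5–60 μM), vehicle, or rifampin (25 or 10 μM). After washing, testosterone (250 μM) or midazolam (30 μM) was added. 6β-Hydroxytestosterone was measured by HPLC-UV and 1′-hydroxymidazolam by LC-MS/MS. A ≥2-fold rise counted as positive. EC50 and Emax were fitted to the concentration–fold-induction curves.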"}, "CYP1A2 [5]": {"system": "CYP1A2", "type": "in vitro ADME", "settings": "human hepatocytes, 72 hours; data not shown"}, "[6]": {"experiment": "Clinical plasma exposure after oral PF-04171327", "type": "in vivo, human", "settings": "25‐mg steady‐state administration of PF‐04171327"}, "[7]": {"system": "CYP2C8, CYP2C9, CYP2D6 and CYP3A (range over these CYPs)", "experiment": "Reversible CYP inhibition panel in human liver microsomes", "type": "in vitro ADME", "settings": "pooled human liver microsomes"}, "[8]": {"settings": "at 0.76 mg/mL microsomal protein; ref data on file; cited from earlier work"}, "[9]": {"settings": "cited from earlier work"}, "[10]": {"experiment": "Phase 1 study safety and tolerability", "type": "in vivo, human"}, "CYP3A [11]": {"target": "T1, CYP3A", "experiment": "clinical", "settings": "in vivo; for Tmax: Tmax of midazolam, median (range)"}, "[12]": {"settings": "10 and 25 mg; patients with RA; week 8; cited from earlier work"}}, "note": "Values joined by “and” are separate entries in the source; they are usually repeats but may differ in a detail not shown here. Equal values may be shown once."}
{"smiles": "Cc1ncccc1NC(=O)c1ccc2c(c1)CC[C@@H]1C[C@@](O)(C(F)(F)F)CC[C@@]21Cc1ccccc1", "note": "[PF‐00251802, dagrocorat]", "values": [{"measurement": "IC50", "setting": "CYP3A [1]; probe felodipine (oxidation)", "result": 1300, "unit": "nM"}, {"measurement": "IC50", "setting": "CYP3A [1]; probe midazolam (1′-hydroxylation)", "result": 4600, "unit": "nM"}, {"measurement": "IC50", "setting": "CYP3A [1]; probe testosterone (6β-hydroxylation)", "result": 1000, "unit": "nM"}, {"measurement": "IC50", "setting": "CYP1A2 [2]", "result": "> 30000", "unit": "nM"}, {"measurement": "IC50", "setting": "CYP2B6", "result": "> 30000", "unit": "nM"}, {"measurement": "IC50", "setting": "CYP2C8", "result": 480, "unit": "nM"}, {"measurement": "IC50", "setting": "CYP2C9", "result": 1800, "unit": "nM"}, {"measurement": "IC50", "setting": "CYP2C19", "result": "> 30000", "unit": "nM"}, {"measurement": "IC50", "setting": "CYP2D6 [3]", "result": 570, "unit": "nM"}, {"measurement": "Concentrations at which time‐dependent inhibition of CYP3A was shown", "setting": "CYP3A4/5; midazolam as marker substrate", "result": "≥ 80", "unit": "nM"}, {"measurement": "kinact/KI", "setting": "CYP3A4/5; midazolam, slope of kobs versus [I] curve", "result": 1200, "unit": "M⁻¹ s⁻¹"}, {"measurement": "Ki", "setting": "CYP2D6 [4]", "result": 570, "unit": "nM"}, {"measurement": "kinact/KI", "setting": "CYP2D6 [4]; dextromethorphan", "result": 367, "unit": "M⁻¹ s⁻¹"}, {"measurement": "Concentrations at which time‐dependent inhibition of CYP2D6 was shown", "setting": "CYP2D6 [4]; dextromethorphan as probe substrate", "result": "≥ 600", "unit": "nM"}, {"measurement": "Estimated Emax (Fold Induction)", "setting": "CYP3A4 mRNA; Lot 1, expt 1", "result": 13, "unit": "Fold Induction"}, {"measurement": "Estimated Emax (Fold Induction)", "setting": "CYP3A4 mRNA; Lot 1, expt 2", "result": 4.7, "unit": "Fold Induction"}, {"measurement": "Estimated Emax (Fold Induction)", "setting": "CYP3A4 mRNA; Lot 2, expt 1", "result": 40, "unit": "Fold Induction"}, {"measurement": "Estimated Emax (Fold Induction)", "setting": "CYP3A4 mRNA; Lot 2, expt 2", "result": 22, "unit": "Fold Induction"}, {"measurement": "Induction of CYP3A4 mRNA", "setting": "CYP3A4 mRNA; all lots tested, positive defined as ≥4‐fold induction based on mRNA", "result": "Induction of CYP3A4 mRNA was observed"}, {"measurement": "Induction of CYP3A4 enzyme activity", "setting": "CYP3A4", "result": "not observed"}, {"measurement": "Induction of CYP1A2 enzyme activity", "setting": "CYP1A2 [5]", "result": "No induction"}, {"measurement": "Unbound Cmax", "setting": "[6]", "result": "approximately 2.1 ng/mL and ~4.2 nM"}, {"measurement": "IC50", "setting": "[7]", "result": "480 to 4600", "unit": "nM"}, {"measurement": "Fraction unbound in microsomes", "setting": "[8]", "result": "approximately 0.22"}, {"measurement": "Estimated total Cmax", "setting": "[9]; 25‐mg steady‐state administration of PF‐04171327, ref Miyoshi et al 11, Weatherley et al 22, unpublished data", "result": "approximately 300 ng/mL"}, {"measurement": "Time to achieve apparent steady‐state concentrations", "setting": "[9]; multiple‐dose study of PF‐04171327 in healthy volunteers", "result": 12, "unit": "days"}, {"measurement": "Cmax", "setting": "[9]; read-out: Estimated total Cmax, 25‐mg steady‐state administration of PF‐04171327, ref Miyoshi et al 11, Weatherley et al 22, unpublished data", "result": "~610", "unit": "nM"}]}
{"smiles": "Cc1ncc2n1-c1ccc(Cl)cc1C(c1ccccc1F)=NC2", "note": "[Midazolam, midazolam]", "values": [{"measurement": "Treatment‐emergent AEs", "setting": "[10]; midazolam 2 mg only, 12 healthy volunteers", "result": "No TEAEs were reported"}, {"measurement": "AUC(0-inf)", "setting": "CYP3A [11]", "result": 20.3, "unit": "ng·h/mL"}, {"measurement": "AUC(0-t)", "setting": "CYP3A [11]", "result": 19.8, "unit": "ng·h/mL"}, {"measurement": "Cmax", "setting": "CYP3A [11]", "result": 7.2, "unit": "ng/mL"}, {"measurement": "half-life", "setting": "CYP3A [11]", "result": 3.34, "unit": "h"}, {"measurement": "Tmax", "setting": "CYP3A [11]", "result": "~0.5", "unit": "h"}, {"measurement": "AUC(0-inf)", "setting": "CYP3A [11]; po, 2 mg", "result": 21.2, "unit": "ng·h/mL"}, {"measurement": "AUC(0-t)", "setting": "CYP3A [11]; po, 2 mg", "result": 20.5, "unit": "ng·h/mL"}, {"measurement": "Cmax", "setting": "CYP3A [11]; po, 2 mg", "result": 8.03, "unit": "ng/mL"}, {"measurement": "half-life", "setting": "CYP3A [11]; po, 2 mg", "result": 3.87, "unit": "h"}, {"measurement": "Tmax", "setting": "CYP3A [11]; po, 2 mg", "result": "~0.5", "unit": "h"}]}
{"smiles": "Cc1ncccc1NC(=O)c1ccc2c(c1)CC[C@@H]1C[C@@](OP(=O)(O)O)(C(F)(F)F)CC[C@@]21Cc1ccccc1", "note": "[PF‐04171327, fosdagrocorat]", "values": [{"measurement": "SAEs or deaths", "setting": "[10]; coadministration of PF‐04171327 and midazolam", "result": "No SAEs or deaths were reported"}, {"measurement": "Detection in systemic circulation", "setting": "[9]; single or multiple ascending‐dose phase 1 studies, lower limit of quantification 0.5 ng/mL, ref Pfizer, unpublished data", "result": "not detected"}, {"measurement": "Efficacy in improving signs and symptoms of RA", "setting": "[12]", "result": "superior efficacy relative to placebo and comparable efficacy relative to prednisone"}]}
